From ChEMBL document CHEMBL3808334, “Synthesis and in vitro evaluation of novel triazine analogues as anticancer agents and their interaction studies with bovine serum albumin” (Eur J Med Chem, 2016)

Assays:
Format in all cases: functional
SK-MEL-2 [1] = assay: Growth inhibition of human SK-MEL-2 cells assessed as cell growth at 10 uM incubated for 48 hrs by sulforhodamine B assay; conditions: SK-MEL-2, 48 h, read-out: Activity
[2] = Growth inhibition of human colon cancer cells incubated for 48 hrs by sulforhodamine B assay; conditions: Cancer cell lines; for CC50: read-out: LC50 (the source's name)
[3] = Growth inhibition of human LOXIMVI cells assessed as cell growth at 10^-7 M incubated for 48 hrs by sulforhodamine B assay; conditions: LOX IMVI, read-out: Activity
[4] = Growth inhibition of human MOLT4 cells assessed as cell growth at 10^-6 M incubated for 48 hrs by sulforhodamine B assay; conditions: MOLT-4, 48 h, read-out: Activity
[5] = Growth inhibition of human HCC2998 cells assessed as cell growth at 10^-5 M incubated for 48 hrs by sulforhodamine B assay; conditions: HCC 2998, 48 h, read-out: Activity
How it was run: (§1)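 Cells seeded at 5,000–40,000/well according to doubling time and preincubated 24 h at 37 °C, 5% CO2. Time-zero plates were TCA-fixed. DMSO concentrate was diluted in medium with 50 µg/ml gentamicin to give five concentrations (10-fold or ½ log steps), then exposed 48 h. Cells were TCA-fixed, stained with 0.4% SRB and read at 515 nm. Percent growth was taken against time-zero and control; GI50, TGI and LC50 derived.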

[6] = Growth inhibition of human MOLT4 cells assessed as cell growth at 10^-8 M incubated for 48 hrs by sulforhodamine B assay; conditions: MOLT-4, 48 h, read-out: Activity
ACHN = assay: Growth inhibition of human ACHN cells assessed as cell growth at 10^-7 M incubated for 48 hrs by sulforhodamine B assay; conditions: read-out: Activity
How it was run: (§2)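 Five-dose assay: five concentrations from 10-fold or ½-log serial dilutions. Cells are plated at 5,000–40,000 per well according to doubling time, grown 24 h, then exposed 48 h at 37 °C, 5% CO₂. Fixed with cold 50% TCA (final addition) for 60 min at 4 °C and stained with 0.4% SRB in 1% acetic acid. Bound dye is solubilized in 10 mM Tris base and read at 515 nm. GI₅₀ is where [(Ti−Tz)/(C−Tz)]×100 = 50, with a time-zero plate as Tz.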

SR = assay: Growth inhibition of human SR cells incubated for 48 hrs by sulforhodamine B assay
How it was run: (§3)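 Cells were plated at 5,000–40,000 per well according to doubling time and preincubated 24 h at 37 °C in 5% CO2; time-zero plates were then TCA-fixed. Five concentrations (10-fold or ½-log dilutions, DMSO stock) were incubated 48 h. Cells were TCA-fixed, stained with 0.4% SRB and read at 515 nm. GI50 was taken where [(Ti−Tz)/(C−Tz)]×100 = 50.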

SK-MEL-2 [7] = assay: Growth inhibition of human SK-MEL-2 cells assessed as cell growth at 10^-7 M incubated for 48 hrs by sulforhodamine B assay; conditions: SK-MEL-2, 48 h, read-out: Activity
SN12C = assay: Growth inhibition of human SN12C cells assessed as cell growth at 10^-7 M incubated for 48 hrs by sulforhodamine B assay; conditions: read-out: Activity
[8] = Growth inhibition of human Hs 578T cells assessed as cell growth at 10^-6 M incubated for 48 hrs by sulforhodamine B assay; conditions: read-out: Activity
[9] = Growth inhibition of human SKOV3 cells assessed as cell growth at 10^-6 M incubated for 48 hrs by sulforhodamine B assay; conditions: SK-OV-3, 48 h, read-out: Activity
[10] = Growth inhibition of human RPMI8226 cells assessed as cell growth at 10^-6 M incubated for 48 hrs by sulforhodamine B assay; conditions: RPMI-8226, 48 h, read-out: Activity
[11] = Growth inhibition of human SF268 cells assessed as cell growth at 10^-6 M incubated for 48 hrs by sulforhodamine B assay; conditions: SF-268, 48 h, read-out: Activity
[12] = Growth inhibition of human BT549 cells assessed as cell growth at 10^-6 M incubated for 48 hrs by sulforhodamine B assay; conditions: BT-549, 48 h, read-out: Activity; how it was run: as §2
[13] = Growth inhibition of human UACC62 cells incubated for 48 hrs by sulforhodamine B assay; conditions: UACC-62, 48 h; how it was run: as §3
786-0 = assay: Growth inhibition of human 786-0 cells assessed as cell growth at 10^-7 M incubated for 48 hrs by sulforhodamine B assay; conditions: 786-0, 48 h, read-out: Activity; how it was run: as §2
[14] = Growth inhibition of human HOP92 cells assessed as cell growth at 10^-7 M incubated for 48 hrs by sulforhodamine B assay; conditions: HOP-92, 48 h, read-out: Activity
[15] = Growth inhibition of human RXF393 cells assessed as cell growth at 10^-4 M incubated for 48 hrs by sulforhodamine B assay; conditions: RXF 393, 48 h, read-out: Activity
[16] = Growth inhibition of human PC3 cells assessed as cell growth at 10^-8 M incubated for 48 hrs by sulforhodamine B assay; conditions: PC-3, 48 h, read-out: Activity
[17] = Growth inhibition of human HCT15 cells assessed as cell growth at 10^-5 M incubated for 48 hrs by sulforhodamine B assay; conditions: HCT-15, 48 h, read-out: Activity; how it was run: as §1
[18] = Growth inhibition of human BT549 cells assessed as cell growth at 10^-5 M incubated for 48 hrs by sulforhodamine B assay; conditions: BT-549, 48 h, read-out: Activity; how it was run: as §2
[19] = Growth inhibition of human Caki1 cells assessed as cell growth at 10^-6 M incubated for 48 hrs by sulforhodamine B assay; conditions: CAKI-1, 48 h, read-out: Activity; how it was run: as §1
[20] = Growth inhibition of human HOP62 cells incubated for 48 hrs by sulforhodamine B assay; conditions: HOP-62, 48 h; how it was run: as §1
[21] = Growth inhibition of human SF268 cells incubated for 48 hrs by sulforhodamine B assay; conditions: SF-268, 48 h; how it was run: as §3
SK-MEL-28 = assay: Growth inhibition of human SK-MEL-28 cells assessed as cell growth at 10^-6 M incubated for 48 hrs by sulforhodamine B assay; conditions: SK-MEL-28, 48 h, read-out: Activity
[22] = Growth inhibition of human HCT116 cells assessed as cell growth at 10 uM incubated for 48 hrs by sulforhodamine B assay; conditions: HCT-116, 48 h, read-out: Activity
How it was run: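 Primary screen at one dose (10 µM) across 60 human cancer cell lines. Readout was growth percent relative to untreated control and time-zero.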

[23] = Growth inhibition of human RXF393 cells assessed as cell growth at 10^-8 M incubated for 48 hrs by sulforhodamine B assay; conditions: RXF 393, 48 h, read-out: Activity
[24] = read-out: LC50 (the source's name)
[25] = read-out: pLC50 (the source's name) (converted)

c1ccc(-c2nc(Nc3ccc(-c4nc5ccccc5[nH]4)cc3)nc(N3CCOCC3)n2)cc1
growth at 10 µM (SK-MEL-2 [1]): -52.7%
GI50 [2]: 0.99 µM
TGI [2]: 2.55 µM
CC50 [2]: 6.53 µM
growth at 0.1 µM [3]: 96%
growth at 1 µM [4]: 65%
growth at 10 µM [5]: -62%
growth at 0.01 µM [6]: 96%
growth at 0.1 µM (ACHN): 92%
GI50 (SR; read-out: GI50): 0.125 µM
CC50 (SR; [24]): > 100 µM
TGI (SR; read-out: TGI): 0.555 µM
GI50 (SR; read-out: pGI50 (converted)): 0.126 µM
CC50 (SR; [25]): > 100 µM
TGI (SR; read-out: pTGI (converted)): 0.55 µM
growth at 0.1 µM (SK-MEL-2 [7]): 101%
growth at 0.1 µM (SN12C): 90%
growth at 1 µM [8]: 78%
growth at 1 µM [9]: 104%
growth at 1 µM [10]: 54%
growth at 1 µM [11]: 86%
growth at 1 µM [12]: 100%
GI50 ([13]; read-out: GI50): 1.66 µM
CC50 [13, 24]: 7.29 µM
TGI ([13]; read-out: TGI): 3.48 µM
GI50 ([13]; read-out: pGI50 (converted)): 1.66 µM
CC50 [13, 25]: 7.24 µM
TGI ([13]; read-out: pTGI (converted)): 3.47 µM
growth at 0.1 µM (786-0): 78%
growth at 0.1 µM [14]: 107%
growth at 100 µM [15]: -61%
growth at 0.01 µM [16]: 99%
growth at 10 µM [17]: -58%
growth at 10 µM [18]: -69%
growth at 1 µM [19]: 68%
GI50 ([20]; read-out: GI50): 1.73 µM
LC50 ([20]; read-out: LC50): 7.16 µM
TGI ([20]; read-out: TGI): 3.52 µM
GI50 ([20]; read-out: pGI50 (converted)): 1.74 µM
LC50 ([20]; read-out: pLC50 (converted)): 7.08 µM
TGI ([20]; read-out: pTGI (converted)): 3.55 µM
GI50 ([21]; read-out: GI50): 1.64 µM
CC50 [21, 24]: 6.39 µM
TGI ([21]; read-out: TGI): 3.24 µM
GI50 ([21]; read-out: pGI50 (converted)): 1.62 µM
CC50 [21, 25]: 6.46 µM
TGI ([21]; read-out: pTGI (converted)): 3.24 µM
growth at 1 µM (SK-MEL-28): 82%
growth at 10 µM [22]: -81.5%
growth at 0.01 µM [23]: 97%

Fc1ccc(-c2nc(Nc3ccc(-c4nc5ccccc5[nH]4)cc3)nc(N3CCOCC3)n2)cc1
growth at 10 µM (SK-MEL-2 [1]): -19.2%
GI50 [2]: 2.15 µM
TGI [2]: 4.73 µM
CC50 [2]: 7.9 µM
growth at 0.1 µM [3]: 95%
growth at 1 µM [4]: 87%
growth at 10 µM [5]: 4%
growth at 0.01 µM [6]: 98%
growth at 0.1 µM (ACHN): 95%
GI50 (SR; read-out: GI50): 0.539 µM
CC50 (SR; [24]): > 100 µM
GI50 (SR; read-out: pGI50 (converted)): 0.537 µM
CC50 (SR; [25]): > 100 µM
growth at 0.1 µM (SK-MEL-2 [7]): 101%
growth at 0.1 µM (SN12C): 90%
growth at 1 µM [8]: 71%
growth at 1 µM [9]: 101%
growth at 1 µM [10]: 77%
growth at 1 µM [11]: 89%
growth at 1 µM [12]: 83%
GI50 ([13]; read-out: GI50): 1.7 µM
TGI ([13]; read-out: TGI): 3.56 µM
GI50 ([13]; read-out: pGI50 (converted)): 1.7 µM
TGI ([13]; read-out: pTGI (converted)): 3.55 µM
growth at 0.1 µM (786-0): 97%
growth at 0.1 µM [14]: 104%
growth at 100 µM [15]: -35%
growth at 0.01 µM [16]: 100%
growth at 10 µM [17]: -35%
growth at 10 µM [18]: -53%
growth at 1 µM [19]: 87%
GI50 ([20]; read-out: GI50): 2.11 µM
LC50 ([20]; read-out: LC50): > 100 µM
TGI ([20]; read-out: TGI): 5.3 µM
GI50 ([20]; read-out: pGI50 (converted)): 2.09 µM
LC50 ([20]; read-out: pLC50 (converted)): > 100 µM
TGI ([20]; read-out: pTGI (converted)): 5.25 µM
GI50 ([21]; read-out: GI50): 2.82 µM
CC50 [21, 24]: > 100 µM
TGI ([21]; read-out: TGI): 26.5 µM
GI50 ([21]; read-out: pGI50 (converted)): 2.82 µM
CC50 [21, 25]: > 100 µM
TGI ([21]; read-out: pTGI (converted)): 26.3 µM
growth at 1 µM (SK-MEL-28): 84%
growth at 10 µM [22]: 4.8%
growth at 0.01 µM [23]: 102%
